Experiments:
[1] = test system: MRC5; test: Antiviral activity in plaque reduction assay was determined against herpes simplex virus type 2 (HSV-2) in MRC-5 cells.; assay type: functional, cell-based; settings: Homo sapiens
Summary of the method: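 HSV-2 at about 50 PFU infected onto MRC-5 monolayers. Compound at various concentrations, present throughout incubation. Stocks 10 mg/mL in Me2SO, diluted in culture medium. Plaques counted when clearly visible, usually 1 day.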

[2] = test system: Mus musculus; test: Concentration of BRL 44385 in blood was determined in female BALB/c mice at 15 min a after of dosing of […]; assay type: ADME, organism-based; settings: in vivo, 0.25 h
Summary of the method: (§1)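 Female Balb/c mice (20 g), fasted 18 h, given a single 0.2 mmol/kg oral gavage dose in 0.1 mL 1% (carboxymethyl)cellulose. Blood drawn by cardiac puncture with heparinised syringes at 15, 60 and 180 min. Equal volumes from three mice pooled per time point. Samples deproteinised with 16% trichloroacetic acid, neutralised with NaHCO3, mixed with 0.4 M NH4OAc (pH 6.0), and analysed by HPLC.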

[3] = test system: Mus musculus; test: Concentration of BRL 44385 in blood was determined in female BALB/c mice at 60 min a after of dosing of […]; assay type: ADME, organism-based; settings: in vivo, 1 h; summary of the method: as §1
[4] = test system: MRC5; test: Antiviral activity in plaque reduction assay was determined against varicella zoster virus (VZV) in MRC-5 cells.; assay type: functional, cell-based; settings: Homo sapiens
[5] = test system: Vero; test: Antiviral activity in plaque reduction assay was determined against herpes simplex virus type 1 (HSV-1) in Vero cells.; assay type: functional, cell-based; settings: Chlorocebus sabaeus
Summary of the method: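 Vero monolayers infected with about 50 PFU HSV-1. Compound at various concentrations, present throughout incubation. Stocks 10 mg/mL in Me2SO, diluted in culture medium. Plaques counted when clearly visible, usually 3 days.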

[6] = test system: Mus musculus; test: Concentration of BRL 44385 in blood was determined in female BALB/c mice at 60 min after dosing of […]; assay type: ADME, organism-based; settings: in vivo, 1 h; summary of the method: as §1

concentration [2] [µM]	concentration [3] [µM]	concentration [6] [µM]	Compound	IC50 [1] [µM]	IC50 [4] [µM]	IC50 [5] [µM]
8	3	–	CCCCCC(=O)OCCCOn1cnc2c(O)nc(N)nc21	0.22	7.4	2.1
37	15	–	CCOc1nc(N)nc2c1ncn2OCC(CO)CO	–	–	–
43	3	–	Nc1ncc2ncn(OCCCO)c2n1	–	–	–
7	8	–	COc1nc(N)nc2c1ncn2OCC(CO)CO	–	–	–
29	26	–	CC(C)Oc1nc(N)nc2c1ncn2OCC(CO)CO	–	–	–
3	5	–	CC(=O)OCCCOn1cnc2c(O)nc(N)nc21	4.1	45	16
8	5	–	Nc1nc(O)c2ncn(OCCCO)c2n1	0.71	4.4	2.1
6	< 2	–	CCOc1nc(N)nc2c1ncn2OCCCO	–	–	–

Continued, molecule first:

Compound	concentration [2] [µM]	concentration [3] [µM]	concentration [6] [µM]	IC50 [1] [µM]	IC50 [4] [µM]	IC50 [5] [µM]
Nc1ncc2ncn(OCC(CO)CO)c2n1	31	16	–	–	–	–
CC(=O)OCC(COC(C)=O)COn1cnc2cnc(N)nc21	53	10	–	–	–	–
Nc1ncc2ncn(OCCCOC(=O)c3ccccc3)c2n1	46	4	–	–	–	–
Nc1nc(O)c2ncn(OCC3COP(=O)(O)OC3)c2n1 (stereo not drawn)	–	–	–	180	186	180
Nc1nc(Cl)c2ncn(OCC(CO)CO)c2n1	11	5	–	–	–	–
Nc1nc2c(ncn2COCCO)c(=O)[nH]1 [ACYCLOVIR]	–	–	–	2.5	–	6.7
Nc1ncc2ncn(OCC(COC(=O)c3ccccc3)COC(=O)c3ccccc3)c2n1	14	–	9	–	–	–
CCCCCC(=O)OCCCOn1cnc2cnc(N)nc21	66	4	–	–	–	–
Nc1nc(O)c2ncn(OCCCOC(=O)c3ccccc3)c2n1	< 2	< 2	–	6.4	> 300	8.5
Nc1nc(O)c2ncn(OCC(CO)CO)c2n1	2	2	–	5.9	11	5.9
CCC(=O)OCC(COC(=O)CC)COn1cnc2cnc(N)nc21	49	12	–	–	–	–
Nc1nc(N)c2ncn(OCC(CO)CO)c2n1	< 2	< 2	–	–	–	–
CC(=O)OCCCOn1cnc2cnc(N)nc21	45	3	–	–	–	–

From ChEMBL document CHEMBL1124932, “Synthesis and antiviral activity of 9-alkoxypurines. 1. 9-(3-Hydroxypropoxy)- and 9-[3-hydroxymethyl)propoxy]purines” (J Med Chem, 1990)
